Here are results for 15 compounds from ChEMBL document CHEMBL2434834, “Synthesis of pyrido[2,1-a]isoquinolin-4-ones and oxazino[2,3-a]isoquinolin-4-ones: new inhibitors of mitochondrial respiratory chain” (Eur J Med Chem, 2013).

Test [1] is described as follows: Inhibition of NADH oxidase in beef heart sub-mitochondrial particles after 5 mins. More on the design: species or system Bos taurus. A digest of the protocol:
(§1)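 Inverted beef-heart submitochondrial particles were made by extensive sonication of frozen-thawed mitochondria and stored at -70 °C at 28 mg/mL protein (Bradford). After incubation with inhibitor, particles were diluted to […] in 50 mM potassium phosphate pH 7.4 with 1 mM EDTA, at 22 °C with NADH. Aerobic NADH oxidation was followed at 340 nm (ε 6.22 mM⁻¹ cm⁻¹), with rates taken from the linear decrease at increasing inhibitor concentrations.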

Test [2] is described as follows: Inhibition of NADH oxidase in beef heart sub-mitochondrial particles by UV-spectrophotometric analysis. More on the design: species or system Bos taurus. In a few lines: as §1

Structures are written as SMILES.

Usually IC50 stands for the concentration that gives 50% inhibition.

For the compound `CC(C)Cc1cnc(CC(C)C)c(=O)[nH]1`, the IC50 in test [1] is 13 µM.

For the compound `COc1cc2c(cc1OC)C1(Cc3ccccc3)OC(C)=CC(=O)N1CC2` (stereo not given), the IC50 in test [2] came to 1.53 µM.

`COc1cc2c(cc1OC)C1(C)OC(C)=CC(=O)N1CC2` (stereo not given) returned an IC50 in test [2] of 1.36 µM.

`COc1cc2c(cc1OC)-c1cc(C)cc(=O)n1CC2` came in with an IC50 in test [2] of 8.23 µM.

In turn, `COc1cc2c(cc1OC)C1(C)OC(c3ccccc3)=CC(=O)N1CC2` (stereo not given) gave an IC50 in test [2] of 1.32 µM.

`COc1cc2c(cc1OC)-c1cc(-c3ccco3)cc(=O)n1CC2` displayed an IC50 in test [2] of 12.5 µM.

`COc1cc2c(cc1OC)C1(C)OC(c3ccco3)=CC(=O)N1CC2` (stereo not given) had an IC50 in test [2] of 0.9 µM.

For the compound `Cc1cc2n(c(=O)c1)CCc1cc(O)c(O)cc1-2`, in test [2], the midpoint of inhibition, the IC50, lay at 3.44 µM.

Compound `COc1cc2c(cc1OC)-c1c(-c3ccccc3Br)c(C)cc(=O)n1CC2` yielded an IC50 in test [2] of 4.24 µM.

For `COc1cc2c(cc1OC)C1(Cc3ccccc3Br)OC(C)=CC(=O)N1CC2` (stereo not given), the IC50 in test [2] came out at 1.39 µM.

With `COc1cc2c(cc1OC)-c1c(-c3ccccc3)c(C)cc(=O)n1CC2`, in test [2], the IC50 is 4.69 µM.

Take `COc1cc(O)c2nc3n(c(=O)c2c1)-c1ccccc1C(=O)N1CCC[C@@H]31`: in test [1], half-maximal inhibition (IC50) was put at 2.5 µM.

Turning to `COc1ccc2nc3n(c(=O)c2c1)-c1ccccc1C(=O)N1CCC[C@@H]31`, the IC50 in test [1] is 1.5 µM.

In test [2], `COc1cc2c(cc1OC)-c1cc(-c3ccccc3)cc(=O)n1CC2` had an IC50 of more than 30 µM.

Compound `C=C(C)[C@H]1Cc2c(ccc3c2O[C@@H]2COc4cc(OC)c(OC)cc4[C@@H]2C3=O)O1` [ROTENONE] yielded an IC50 in test [2] of 0.0051 µM.
